# From ChEMBL document CHEMBL1131374, “Inhibition of Fc epsilon RI-mediated activation of mast cells by 2,3,4-trihydropyrimidino[2,1-a]isoquinolines” (J Med Chem, 1998)
# Assay: The Hexosaminidase release concentration in CPII mouse mastcells transfected with TNF-alpha 3' reporter gene plasmid was measured
# Type: functional
# Conditions: not given
row,Compound,IC50 [µM]
1,CC(C)(C)c1ccc(C2=Cc3ccc(N(Cc4ccccc4)Cc4ccccc4)cc3C3=NCCCN23)cc1,0.6
2,CC(C)(C)c1ccc(C2=Cc3ccc(NC(=O)Cc4ccccn4)cc3C3=NCCCN23)cc1,4.8
3,CC(C)(C)c1ccc(C2=Cc3ccccc3C3=NCCCN23)cc1,0.7
4,CC(C)(C)c1ccc(C2=C(Cc3ccccc3)c3ccccc3C3=NCCCN32)cc1,2.9
5,CC(C)(C)c1ccc(C2=Cc3ccc(N/C(S)=N/C4CCCCC4)cc3C3=NCCCN23)cc1,3.3
6,CCOc1ccc(CC2=C(CCCc3cccc4ccccc34)N3CCCN=C3c3ccccc32)cc1,3.5
7,C1=C(c2ccc(OCc3ccccc3)cc2)N2CCCN=C2c2ccccc21,0.9
8,N[C@@H](Cc1ccccc1)C1=Cc2ccccc2C2=NCCCN12,> 25
9,CCCCC1=C(c2ccc(C(C)(C)C)cc2)N2CCCN=C2c2ccccc21,0.6
10,C1=C(Cc2ccccc2)c2ccccc2C2=NCCCN12,> 10
11,C1=C(c2ccccc2)N2CCCN=C2c2ccccc21,12
12,CC(C)(C)c1ccc(C2=Cc3ccc(NC(=O)Nc4ccc(Cl)cc4Cl)cc3C3=NCCCN23)cc1,17
13,CCCCCCC1=Cc2ccccc2C2=NCCCN12,4.5
14,C1=C(c2ccc(CCc3ccccc3)cc2)N2CCCN=C2c2ccccc21,0.5
15,CCOc1ccc(CC2=C(c3ccc(CCc4ccccc4)cc3)N3CCCN=C3c3ccccc32)cc1,2.6
16,C[Si](C)(C)c1ccc(C2=C(Cc3ccccc3)c3ccccc3C3=NCCCN32)cc1,1.2
17,C1=C(/C=C/c2ccccc2)N2CCCN=C2c2ccccc21,4.1
18,CCCCC1=C(c2ccc(CCc3ccccc3)cc2)N2CCCN=C2c2ccccc21,0.3
19,CC(C)(C)c1ccc(C2=Cc3ccc(NC(=O)NC4CCCCC4)cc3C3=NCCCN23)cc1,2.1
20,Clc1ccc(C2=Cc3ccccc3C3=NCCCN23)cc1,5.5
21,c1ccc(CCc2ccc(C3=C(Cc4ccccc4)c4ccccc4C4=NCCCN43)cc2)cc1,0.9
22,CN(C)CCC1=C(c2ccc(C(C)(C)C)cc2)N2CCCN=C2c2ccccc21,> 10
23,CC(C)(C)c1ccc(C2=Cc3ccc(N)cc3C3=NCCCN23)cc1,3
24,Clc1ccc(OCC2=Cc3ccccc3C3=NCCCN23)cc1,> 25
25,C[Si](C)(C)c1ccc(C2=Cc3ccccc3C3=NCCCN23)cc1,0.5
26,C1=C(c2ccc(-c3ccccc3)cc2)N2CCCN=C2c2ccccc21,1.7
27,CC1=Cc2ccccc2C2=NCCCN12,> 25
28,COc1cc(C2=Cc3ccccc3C3=NCCCN23)cc(OC)c1OC,> 25

# Assay: (§1) The Inhibitory potency on CPII mouse mastcells transfected with TNF-alpha 3' reporter gene plasmid was measured by reporter gene assay
# Type: functional
# Conditions: not given
row,Compound,IC50 [µM]
1,CC(C)(C)c1ccc(C2=Cc3ccc(N(Cc4ccccc4)Cc4ccccc4)cc3C3=NCCCN23)cc1,0.6
2,CC(C)(C)c1ccc(C2=Cc3ccc(NC(=O)Cc4ccccn4)cc3C3=NCCCN23)cc1,4.8
3,CC(C)(C)c1ccc(C2=Cc3ccccc3C3=NCCCN23)cc1,0.9
4,CC(C)(C)c1ccc(C2=C(Cc3ccccc3)c3ccccc3C3=NCCCN32)cc1,2
5,CC(C)(C)c1ccc(C2=Cc3ccc(N/C(S)=N/C4CCCCC4)cc3C3=NCCCN23)cc1,2.6
6,CCOc1ccc(CC2=C(CCCc3cccc4ccccc34)N3CCCN=C3c3ccccc32)cc1,1.5
7,C1=C(c2ccc(OCc3ccccc3)cc2)N2CCCN=C2c2ccccc21,0.8
8,N[C@@H](Cc1ccccc1)C1=Cc2ccccc2C2=NCCCN12,> 10
9,CCCCC1=C(c2ccc(C(C)(C)C)cc2)N2CCCN=C2c2ccccc21,0.3
10,CC(C)(C)c1ccc(C2=Cc3ccc(NC(=O)Nc4ccc(Cl)cc4Cl)cc3C3=NCCCN23)cc1,3.3
11,CCOc1ccc(CC2=C(c3ccc(CCc4ccccc4)cc3)N3CCCN=C3c3ccccc32)cc1,0.9
12,C[Si](C)(C)c1ccc(C2=C(Cc3ccccc3)c3ccccc3C3=NCCCN32)cc1,0.8
13,C1=C(/C=C/c2ccccc2)N2CCCN=C2c2ccccc21,> 10
14,CCCCC1=C(c2ccc(CCc3ccccc3)cc2)N2CCCN=C2c2ccccc21,0.2
15,CC(C)(C)c1ccc(C2=Cc3ccc(NC(=O)NC4CCCCC4)cc3C3=NCCCN23)cc1,1.7
16,c1ccc(CCc2ccc(C3=C(Cc4ccccc4)c4ccccc4C4=NCCCN43)cc2)cc1,0.6
17,CN(C)CCC1=C(c2ccc(C(C)(C)C)cc2)N2CCCN=C2c2ccccc21,> 10
18,CC(C)(C)c1ccc(C2=Cc3ccc(N)cc3C3=NCCCN23)cc1,1.7

# Assay: as §1
# Type: functional
# Conditions: not given
# In short: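 Clone 12: CPII cells stably carrying a TNFα promoter–luciferase–TNFα 3′ construct. Cells exposed to compound 1 h, then triggered with (dinitrophenyl)albumin/anti-dinitrophenyl-IgE complex. Luciferase read after 6 h incubation. Screening single dose 10 μM; a hit was over 50% inhibition of induction with under 20% toxicity.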
row,Compound,IC50 [µM]
1,C1=C(Cc2ccccc2)c2ccccc2C2=NCCCN12,> 10
2,C1=C(c2ccccc2)N2CCCN=C2c2ccccc21,> 10
3,CCCCCCC1=Cc2ccccc2C2=NCCCN12,> 10
4,C1=C(c2ccc(CCc3ccccc3)cc2)N2CCCN=C2c2ccccc21,0.7
5,Clc1ccc(C2=Cc3ccccc3C3=NCCCN23)cc1,> 10
6,Clc1ccc(OCC2=Cc3ccccc3C3=NCCCN23)cc1,9
7,C[Si](C)(C)c1ccc(C2=Cc3ccccc3C3=NCCCN23)cc1,0.8
8,C1=C(c2ccc(-c3ccccc3)cc2)N2CCCN=C2c2ccccc21,1.5
9,CC1=Cc2ccccc2C2=NCCCN12,> 10
10,COc1cc(C2=Cc3ccccc3C3=NCCCN23)cc(OC)c1OC,> 10

# Assay: The cell toxicity on CPII mouse mast cells transfected with TNF-alpha 3' nontranslated sequences reporter gene plasmid
# Type: cell-based
# Conditions: read-out: TC50 (the source's name)
row,Compound,CC50 [µM]
1,CC(C)(C)c1ccc(C2=Cc3ccc(N(Cc4ccccc4)Cc4ccccc4)cc3C3=NCCCN23)cc1,2.6
2,CC(C)(C)c1ccc(C2=Cc3ccc(NC(=O)Cc4ccccn4)cc3C3=NCCCN23)cc1,8.8
3,CC(C)(C)c1ccc(C2=Cc3ccccc3C3=NCCCN23)cc1,5.7
4,CC(C)(C)c1ccc(C2=C(Cc3ccccc3)c3ccccc3C3=NCCCN32)cc1,5
5,CC(C)(C)c1ccc(C2=Cc3ccc(N/C(S)=N/C4CCCCC4)cc3C3=NCCCN23)cc1,9.9
6,CCOc1ccc(CC2=C(CCCc3cccc4ccccc34)N3CCCN=C3c3ccccc32)cc1,5.5
7,C1=C(c2ccc(OCc3ccccc3)cc2)N2CCCN=C2c2ccccc21,3.5
8,N[C@@H](Cc1ccccc1)C1=Cc2ccccc2C2=NCCCN12,> 25
9,CCCCC1=C(c2ccc(C(C)(C)C)cc2)N2CCCN=C2c2ccccc21,2.1
10,C1=C(Cc2ccccc2)c2ccccc2C2=NCCCN12,> 10
11,C1=C(c2ccccc2)N2CCCN=C2c2ccccc21,> 10
12,CC(C)(C)c1ccc(C2=Cc3ccc(NC(=O)Nc4ccc(Cl)cc4Cl)cc3C3=NCCCN23)cc1,5.8
13,CCCCCCC1=Cc2ccccc2C2=NCCCN12,> 10
14,C1=C(c2ccc(CCc3ccccc3)cc2)N2CCCN=C2c2ccccc21,2.1
15,CCOc1ccc(CC2=C(c3ccc(CCc4ccccc4)cc3)N3CCCN=C3c3ccccc32)cc1,9
16,C[Si](C)(C)c1ccc(C2=C(Cc3ccccc3)c3ccccc3C3=NCCCN32)cc1,5.5
17,C1=C(/C=C/c2ccccc2)N2CCCN=C2c2ccccc21,> 10
18,CCCCC1=C(c2ccc(CCc3ccccc3)cc2)N2CCCN=C2c2ccccc21,2.7
19,CC(C)(C)c1ccc(C2=Cc3ccc(NC(=O)NC4CCCCC4)cc3C3=NCCCN23)cc1,4.8
20,Clc1ccc(C2=Cc3ccccc3C3=NCCCN23)cc1,> 10
21,c1ccc(CCc2ccc(C3=C(Cc4ccccc4)c4ccccc4C4=NCCCN43)cc2)cc1,2.2
22,CN(C)CCC1=C(c2ccc(C(C)(C)C)cc2)N2CCCN=C2c2ccccc21,> 10
23,CC(C)(C)c1ccc(C2=Cc3ccc(N)cc3C3=NCCCN23)cc1,7.8
24,Clc1ccc(OCC2=Cc3ccccc3C3=NCCCN23)cc1,> 10
25,C[Si](C)(C)c1ccc(C2=Cc3ccccc3C3=NCCCN23)cc1,3.2
26,C1=C(c2ccc(-c3ccccc3)cc2)N2CCCN=C2c2ccccc21,3.9
27,CC1=Cc2ccccc2C2=NCCCN12,> 10
28,COc1cc(C2=Cc3ccccc3C3=NCCCN23)cc(OC)c1OC,> 10
